Series [1] deals with Mycobacterium tuberculosis. In words: Antimycobacterial activity against Mycobacterium tuberculosis H37Rv at 6.25 ug/mL by twofold dilution method. It is filed as functional.
The test system of series [2] is Mycobacterium tuberculosis. In words: Antimycobacterial activity against Mycobacterium tuberculosis H37Rv by twofold dilution method. It is filed as functional, organism-based. Summed up: (§1)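 M. tuberculosis H37Rv (ATCC 27294) grown in BACTEC 12B medium, tested by Microplate Alamar Blue Assay across 10 twofold dilutions from 100 to 0.19 µg/mL. IC90 and IC50 taken from dose–response curve fitting.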

A further series relates to Vero. The experiment in a line: Cytotoxicity against african green monkey Vero cells after 72 hrs by MTT assay. In kind it is cell-based. As to conditions: Chlorocebus sabaeus. In outline:
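VERO cell cytotoxicity screen: cells exposed to compound for 72 h, viability read by MTT (CellTiter 96 non-radioactive proliferation reagent); EC50 obtained by curve fitting of the dose–response.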
(In general: Tetrazolium dyes change colour on reduction, which living cells bring about.)

A short description of series [3]: Chemical stability in DMSO-d6 solution assessed as cyclization after 25 days. As to conditions: 600 h. It is filed as physicochemical.
Series [4] is described as follows: Chemical stability in CD3OD solution assessed as cyclization after 25 days. It is filed as physicochemical. As to conditions: read-out: Activity.
A short description of series [5]: Chemical stability in DMSO-d6/D2O solution assessed as cyclization after 25 days. As to conditions: for Stability: 600 h. In kind it is physicochemical.
Series [6] can be described thus: Solubility in CD3OD solution. It is filed as physicochemical.
Series [7] is described as follows: Solubility in DMSO-d6/D2O solution. It is filed as physicochemical.
Series [8] concerns Mycobacterium tuberculosis. The experiment in a line: Antimycobacterial activity against Mycobacterium tuberculosis. It is filed as functional, organism-based. In outline: as §1

Values after ≈ are worked out from the molar mass of the structure shown.

For orientation: inhibition means how much of the control response was suppressed. `COc1ccc(CNc2cc(-c3ccco3)ncn2)cc1` returned an inhibition at 6.25 µg/mL in [1] of 0%.

As a reminder, the IC50 is the concentration needed to halve the response being measured. The IC90 is the concentration at which the effect reaches the 90% level. In the case of `CCNc1c(NCc2ccc(OC)cc2)ncnc1-c1ccco1`, in series [2], inhibition was half-maximal at 36 µg/mL (≈ 111 µM) (IC50) and the 90% effect level (IC90) was put at 46 µg/mL (≈ 142 µM).

With `COc1ccc(CN(C)c2cc(-c3ccco3)nc(Cl)n2)cc1`, the IC50 with Vero is 22 µg/mL (≈ 66.7 µM); in series [2], 1.4 µg/mL (≈ 4.25 µM). Moreover, in series [2], the IC90 is 3 µg/mL (≈ 9.1 µM).

Regarding `COc1ccc(CN(C)c2ncnc(-c3ccco3)c2[N+](=O)[O-])cc1`, in [2], the IC50 came to 5.7 µg/mL (≈ 16.7 µM) and the IC90 is 13 µg/mL (≈ 38.2 µM).

In series [2], `COc1ccc(Cn2cnc(-c3cncnc3-c3ccco3)c2)cc1` gave an IC50 of 62 µg/mL (≈ 187 µM) and an IC90 of 82 µg/mL (≈ 247 µM).

For `NCC[C@H](O)C(=O)N[C@@H]1C[C@H](N)[C@@H](O[C@H]2O[C@H](CN)[C@@H](O)[C@H](O)[C@H]2O)[C@H](O)[C@H]1O[C@H]1O[C@H](CO)[C@@H](O)[C@H](N)[C@H]1O.O=S(=O)(O)O`, in series [2], the IC50 came out at 0.07 µg/mL and the IC90 was found to be 0.13 µg/mL.

Compound `COc1ccc(CNc2ncnc(-c3ccco3)c2N)cc1` yielded an inhibition at 6.25 µg/mL in series [1] of 0%.

On to `COc1ccc(CNc2ncnc(-c3ccco3)c2NC=O)cc1`, for which the Stability result in series [3] is “Stable”. In series [4], the degraded at 600 h was determined as 90%. Moreover, the IC50 with Vero is > 40 µg/mL. In [2], this compound showed an IC50 of 0.22 µg/mL (≈ 0.678 µM) and an IC90 of 0.56 µg/mL (≈ 1.73 µM).

For the compound `COc1ccc(CNc2nc(C)nc(-c3ccco3)c2NC=O)cc1`, the Stability entry in series [3] is on record as “Stable”. In addition, the degraded at 600 h came out at 90% in [4] and 40% in series [5] (DMSO-d6/D2O solution, read-out: Activity). In addition, the results for the IC50 (with Vero; in series [2]) were > 40 µg/mL and < 0.2 µg/mL, respectively. This compound also showed an IC90 in series [2] of 0.33 µg/mL (≈ 0.975 µM).

With `CCc1nc(NCc2ccc(OC)cc2)c(NC=O)c(-c2ccco2)n1`, the Stability result in series [3] is “Stable”. Besides, in series [4], the degraded at 600 h was determined as 90%. For the same compound, the IC50 in the series with Vero was > 40 µg/mL. In series [2], this compound returned an IC50 of 0.26 µg/mL (≈ 0.738 µM) and an IC90 of 0.53 µg/mL (≈ 1.5 µM).

In series [2], `COc1ccc(CN(C)c2ncnc(-c3ccco3)c2N)cc1` showed an IC50 of 9.4 µg/mL (≈ 30.3 µM) and an IC90 of 17 µg/mL (≈ 54.8 µM).

For the compound `COc1ccc(CNc2nc(OC)nc(-c3ccco3)c2NC=O)cc1`, the Stability entry in series [3] and in series [5] was “Stable” each time. Besides, the degraded at 600 h in [4] stood at 12%. The figures for the IC50 (in the series with Vero; in series [2]) were > 40 µg/mL and 0.53 µg/mL (≈ 1.5 µM), respectively. The compound also had an IC90 in series [2] of 1.5 µg/mL (≈ 4.23 µM).

With `COc1ccc(CN(C)c2cc(-c3ccco3)ncn2)cc1`, the solubility entry in series [6] is given as “Insoluble”. Also, the solubility entry in series [7] is on record as “Insoluble”. In series [2], half-maximal inhibition (IC50) was put at 5.5 µg/mL (≈ 18.6 µM) and the IC90 came out at 7.1 µg/mL (≈ 24 µM).

In [8], `COc1ccc(Cn2cnc3c(-c4ccco4)nc(Cl)nc32)cc1` returned an IC90 of 0.82 µg/mL (≈ 2.41 µM).

Regarding `COc1ccc(CNc2nc(N(C)C)nc(-c3ccco3)c2NC=O)cc1`, the Stability entry in [3] is given as “Stable”. The degraded at 600 h in series [4] was found to be 12%. Besides, in series [2], inhibition was half-maximal at 11 µg/mL (≈ 29.9 µM) (IC50) and the IC90 stood at 26 µg/mL (≈ 70.8 µM). In addition, the Stability result in [5] was “Stable”.

Turning to `COc1ccc(CNc2nc([N+](=O)[O-])nc(-c3ccco3)c2NC=O)cc1`, in the series on Vero, the IC50 was > 40 µg/mL. Besides, in series [2], the IC50 came to 0.59 µg/mL (≈ 1.6 µM) and it took 1.1 µg/mL (≈ 2.98 µM) to reach the 90% level (IC90).

For the compound `COc1ccc(CNc2ncnc(-c3ccco3)c2N(C)C)cc1`, in [2], the IC50 came out at 17 µg/mL (≈ 52.4 µM) and the IC90 is > 100 µg/mL.

In [2], `COc1ccc(Cn2cncc2-c2cc(-c3ccco3)ncn2)cc1` came in with an IC50 of 9.8 µg/mL (≈ 29.5 µM) and an IC90 of 14 µg/mL (≈ 42.1 µM).

For the compound `COc1ccc(COc2cc(-c3ccco3)ncn2)cc1`, in series [2], the IC50 was > 100 µg/mL and the IC90 was > 100 µg/mL.

Take `COc1ccc(CNc2nc(F)nc(-c3ccco3)c2NC=O)cc1`: the Stability entry in series [3] and in [5] was “Stable” throughout. Moreover, the IC50 is > 40 µg/mL in the series on Vero and < 0.2 µg/mL in series [2]. For the same compound, the IC90 in series [2] is < 0.2 µg/mL.

Consider `COc1ccc(Cn2cnc3c(-c4ccco4)ncnc32)cc1`, for which, in series [8], the IC50 is < 0.2 µg/mL.

As for `COc1ccc(COc2ncnc(-c3ccco3)c2N)cc1`, in series [2], the IC50 was > 100 µg/mL and the IC90 is > 100 µg/mL.

In series [2], `CNc1c(NCc2ccc(OC)cc2)ncnc1-c1ccco1` gave an IC50 of 9 µg/mL (≈ 29 µM) and an IC90 of 15 µg/mL (≈ 48.3 µM).

In the case of `COc1ccc(COc2cc(-c3ccco3)nc(Cl)n2)cc1`, in series [2], the IC50 is > 100 µg/mL and the IC90 is > 100 µg/mL.

With `COc1ccc(COc2ncnc(-c3ccco3)c2[N+](=O)[O-])cc1`, in series [2], the IC50 is > 50 µg/mL and the IC90 is > 50 µg/mL.

Take `COc1ccc(CNc2cc(-c3ccco3)nc(Cl)n2)cc1`: in series [2], the IC50 is > 100 µg/mL and the IC90 is > 100 µg/mL.

Turning to `COc1ccc(CN(C)c2ncnc(-c3ccco3)c2NC=O)cc1`, in series [2], the IC50 was > 100 µg/mL and the IC90 was > 100 µg/mL.

`COc1ccc(CNc2ncnc(-c3ccco3)c2[N+](=O)[O-])cc1`: in series [2], the IC50 is 13 µg/mL (≈ 39.8 µM) and the IC90 is 21 µg/mL (≈ 64.4 µM).

For the compound `COc1ccc(CNc2nc(Cl)nc(-c3ccco3)c2NC=O)cc1`, the Stability entry in series [3] and in series [5] was “Stable” throughout. Besides, in series [4], the degraded at 600 h is 12%. In addition, the IC50 in the series with Vero is > 40 µg/mL; in [2], < 0.2 µg/mL. Besides, in series [2], the IC90 was found to be 0.2 µg/mL (≈ 0.557 µM).

On to `COc1ccc(CN(C=O)c2c(-c3ccco3)nc[nH]c2=O)cc1`, for which, in series [2], the IC50 worked out at 68 µg/mL (≈ 209 µM) and the IC90 turned out to be 92 µg/mL (≈ 283 µM).

Consider `COc1ccc(COc2ncnc(-c3ccco3)c2NC=O)cc1`, for which, in series [2], the IC50 is > 100 µg/mL and the IC90 is > 100 µg/mL.

The values above are taken from ChEMBL document CHEMBL1165967, “Synthesis and biological evaluation of pyrimidine analogs of antimycobacterial purines” (Bioorg Med Chem, 2010).
